Several values for one entry are separate records, joined by “and”; a condition that tells them apart may be missing. Identical values can stand only once.
Experiments:
CFTR = settings: read-out: IC50, block of CFTR chloride conductance; full block; cited from earlier work
[1] = tested on: cholera toxin-induced intestinal fluid secretion; settings: in vivo; cited from earlier work
[2] = cited from earlier work
FRT cells = assay: Cytotoxicity, crystal violet staining; type: cell-based; settings: 50 μM, 48 h, crystal violet staining vs vehicle-treated cultures
Summary of the method: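 Confluent FRT monolayers exposed to test compound for 2 days, washed 3 times, fixed for 30 min and stained with 0.5% crystal violet for 10 min. Dye extracted in Sorenson's buffer (0.1 M sodium citrate, 50% ethanol, pH 4.2) and read at 650 nm absorbance. Percent staining from 8 wells per test, referenced to cell-free blanks and vehicle-treated cells.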

[3] = Solubility in phosphate buffered saline by LC/MS; type: physicochemical; settings: for Increase of water solubility compared with CFTRinh-172: in saline
Summary of the method: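 Saturated solution made by adding DMSO stock to phosphate buffered saline (final DMSO 2%). Sonicated 5 min at 25 °C, shaken 1 h at room temperature, then centrifuged at 15 000 rpm for 1 h. Supernatant quantified by LC/MS peak area against per-compound standard curves (1–15 or 1–100 μM, linear r > 0.998).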

MDCK cell model = settings: cited from earlier work
human wildtype CFTR = human wildtype CFTR (Homo sapiens, UniProt P13569); assay: Short-circuit current measurement of CFTR inhibition; type: cell-based; settings: for CFTR inhibition activity (in words): short-circuit current, statements in running text; for IC50 (μM) / IC50: FRT cells expressing human wildtype CFTR; for IC50: IC50 (μM)
human wildtype CFTR, sequence (P13569 whole entry): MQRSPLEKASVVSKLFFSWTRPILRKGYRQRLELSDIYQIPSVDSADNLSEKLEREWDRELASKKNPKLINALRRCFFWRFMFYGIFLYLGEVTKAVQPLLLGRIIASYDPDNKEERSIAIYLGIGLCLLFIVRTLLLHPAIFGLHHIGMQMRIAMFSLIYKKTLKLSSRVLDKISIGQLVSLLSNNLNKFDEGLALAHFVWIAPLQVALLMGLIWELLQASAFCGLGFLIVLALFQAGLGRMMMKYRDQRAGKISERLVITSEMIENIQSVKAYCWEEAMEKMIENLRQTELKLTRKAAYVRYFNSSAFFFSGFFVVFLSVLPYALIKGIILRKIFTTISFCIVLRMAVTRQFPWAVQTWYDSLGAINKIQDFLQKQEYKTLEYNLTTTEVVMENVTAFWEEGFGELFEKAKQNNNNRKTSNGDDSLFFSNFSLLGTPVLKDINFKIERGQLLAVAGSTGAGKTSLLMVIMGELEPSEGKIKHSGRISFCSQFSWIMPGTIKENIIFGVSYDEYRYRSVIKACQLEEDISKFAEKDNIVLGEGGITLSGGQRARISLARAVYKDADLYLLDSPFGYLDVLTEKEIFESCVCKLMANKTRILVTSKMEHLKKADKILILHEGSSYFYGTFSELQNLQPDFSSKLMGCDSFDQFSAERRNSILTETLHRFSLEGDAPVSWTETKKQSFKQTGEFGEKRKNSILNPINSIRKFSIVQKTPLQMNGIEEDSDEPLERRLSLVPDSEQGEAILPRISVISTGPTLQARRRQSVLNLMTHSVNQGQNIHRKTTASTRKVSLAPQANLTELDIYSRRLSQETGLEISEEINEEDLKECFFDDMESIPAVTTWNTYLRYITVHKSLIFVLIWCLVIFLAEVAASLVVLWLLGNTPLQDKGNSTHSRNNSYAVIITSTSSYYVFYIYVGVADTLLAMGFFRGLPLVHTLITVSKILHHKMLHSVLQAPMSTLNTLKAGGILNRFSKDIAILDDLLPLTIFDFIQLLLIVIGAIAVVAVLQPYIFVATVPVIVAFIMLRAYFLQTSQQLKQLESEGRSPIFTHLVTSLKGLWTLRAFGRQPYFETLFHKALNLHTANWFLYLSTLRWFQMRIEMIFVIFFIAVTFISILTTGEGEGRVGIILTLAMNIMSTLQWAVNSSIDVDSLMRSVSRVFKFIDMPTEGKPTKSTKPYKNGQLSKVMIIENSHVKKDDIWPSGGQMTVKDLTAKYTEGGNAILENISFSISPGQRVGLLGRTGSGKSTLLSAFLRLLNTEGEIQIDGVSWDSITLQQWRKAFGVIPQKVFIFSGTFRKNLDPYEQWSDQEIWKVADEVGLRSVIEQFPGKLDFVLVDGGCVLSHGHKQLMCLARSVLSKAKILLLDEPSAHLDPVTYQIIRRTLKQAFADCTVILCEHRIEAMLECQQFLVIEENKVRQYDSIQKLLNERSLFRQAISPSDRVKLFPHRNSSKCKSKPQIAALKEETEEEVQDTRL
Summary of the method: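 FRT cells stably expressing human wildtype CFTR, grown on 1 cm2 filters to >1,000 Ω.cm2. Basolateral membrane permeabilized with amphotericin B (250 μg/ml, 30 min). Basolateral buffer in mM: 130 NaCl, 10 Na-HEPES, 10 glucose, pH 7.3. Apical side had 65 mM NaCl swapped for gluconate, giving a Cl− gradient. 37 °C, 95% O2/5% CO2. CFTR activated with 100 μM CPT-cAMP, then inhibitor added at stepped concentrations. Voltage-clamped apical current recorded; IC50 fitted.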

[4] = Table 1, variations in Rings A and C
[5] = Table 2, variations in Ring B and Linkers 1 and 2

## O=C(O)c1ccc(/C=C2\SC(=S)N(c3cccc(C(F)(F)F)c3)C2=O)cc1 [Compound 5, 4-[[4-Oxo-2-thioxo-3-[3-(trifluoromethyl)phenyl]-5-thiazolidinylidene]methyl]benzoic acid]
CFTR
  IC50: < 0.5 µM
[1]
  Cholera toxin-induced intestinal fluid secretion: efficacy in reducing cholera toxin-induced intestinal fluid secretion
[2]
  Excretion and metabolism (in words): renal excretion with minimal metabolism
  Toxicity (in words): low toxicity

## O=C1/C(=C/c2ccc(-c3nn[nH]n3)cc2)SC(=S)N1c1cccc(C(F)(F)F)c1 [Compound 6, 5-[[4-(2H-Tetrazol-5-yl)phenyl]methylene]-2-thioxo-3-[3-(trifluoromethyl)phenyl]-4-thiazolidinone]
FRT cells
  % Cell viability: reduced
[3]; listed as Tetrazolo-172
  Increase of water solubility compared with CFTRinh-172: > 10 fold and 11 fold
MDCK cell model
  Prevention of cyst formation: substantially better than by CFTRinh-172

## O=C(O)c1ccc(/C=C2\SC(=S)N(c3ccc(F)c(C(F)(F)F)c3)C2=O)cc1 [Compound 8]
Human wildtype CFTR
  CFTR inhibition activity (in words): intermediate activity

## O=C(O)c1cccc(/C=C2\SC(=S)N(c3ccc(F)c(C(F)(F)F)c3)C2=O)c1 [Compound 11]
Human wildtype CFTR
  CFTR inhibition activity (in words): intermediate activity

## Cc1cccc(N2C(=O)/C(=C/c3ccc(C(=O)O)cc3)SC2=S)c1 [Compound 12]
Human wildtype CFTR
  CFTR inhibition activity (in words): less active

## O=C1/C(=C/c2cc(Br)c(O)c(Br)c2)SC(=S)N1c1cccc(C(F)(F)F)c1 [Compound 14]
Human wildtype CFTR
  CFTR inhibition activity (in words): modest inhibition activity

## O=C1/C(=C/c2cc(Br)c(O)c(Br)c2O)SC(=S)N1c1cccc(C(F)(F)F)c1 [Compound 15]
Human wildtype CFTR
  CFTR inhibition activity (in words): modest inhibition activity

## Cc1c(N2C(=O)/C(=C/c3ccc(C(=O)O)cc3)SC2=S)cccc1C(F)(F)F [Compound 18, 4-[[4-Oxo-2-thioxo-3-[2-methyl-3-(trifluoromethyl)phenyl]-5-thiazolidinylidene]methyl] benzoic acid]
FRT cells
  % Cell viability: reduced

## O=C(O)c1ccc(/C=C2\SC(=S)N(c3ccc(Cl)c(C(F)(F)F)c3)C2=O)cc1 [Compound 24]
Human wildtype CFTR
  CFTR inhibition activity (in words): greatly reduced activity

## O=C(O)c1ccc(/C=C2\SC(=S)N(c3cc(C(F)(F)F)ccc3Cl)C2=O)cc1 [Compound 30]
Human wildtype CFTR
  CFTR inhibition activity (in words): greatly reduced activity

## O=C(O)COc1cccc(/C=C2\SC(=S)N(c3cccc(C(F)(F)F)c3)C2=O)c1 [Compound 36]
Human wildtype CFTR
  CFTR inhibition activity (in words): substantially reduced CFTR inhibition

## O=C1/C(=C/c2ccc(O)c(O)c2)SC(=S)N1c1cccc(C(F)(F)F)c1 [Compound 38]
Human wildtype CFTR; [4]
  IC50 (μM): Inactive

## COc1c(Br)cc(/C=C2\SC(=S)N(c3cccc(C(F)(F)F)c3)C2=O)c(O)c1Br [Compound 39]
Human wildtype CFTR; [4]
  IC50 (μM): Inactive

## COc1cc(Br)ccc1/C=C1\SC(=S)N(c2cccc(C(F)(F)F)c2)C1=O [Compound 40]
Human wildtype CFTR; [4]
  IC50 (μM): Inactive

## COc1ccc(/C=C2\SC(=S)N(c3cccc(C(F)(F)F)c3)C2=O)cc1 [Compound 41]
Human wildtype CFTR; [4]
  IC50 (μM): Inactive

## NC(=O)c1ccc(/C=C2\SC(=S)N(c3cccc(C(F)(F)F)c3)C2=O)cc1 [Compound 42]
Human wildtype CFTR; [4]
  IC50 (μM): Inactive

## O=C(NCCO)c1ccc(/C=C2\SC(=S)N(c3cccc(C(F)(F)F)c3)C2=O)cc1 [Compound 43]
Human wildtype CFTR; [4]
  IC50 (μM): Inactive

## NCCNC(=O)c1ccc(/C=C2\SC(=S)N(c3cccc(C(F)(F)F)c3)C2=O)cc1 [Compound 44]
Human wildtype CFTR; [4]
  IC50 (μM): Inactive

## CCOC(=O)c1ccc(/C=C2\SC(=S)N(c3cccc(C(F)(F)F)c3)C2=O)cc1 [Compound 45]
Human wildtype CFTR; [4]
  IC50 (μM): Inactive

## CC(=O)OCOC(=O)c1ccc(/C=C2\SC(=S)N(c3cccc(C(F)(F)F)c3)C2=O)cc1 [Compound 46]
Human wildtype CFTR; [4]
  IC50 (μM): Inactive

## O=C(O)c1ccc(/C=C2\SC(=S)N(Cc3cccc(C(F)(F)F)c3)C2=O)cc1 [Compound 47, 4-[[4-Oxo-2-thioxo-3-[(3-(trifluoromethyl)phenyl)methyl]-5-thiazolidinylidene]methyl] benzoic acid]
Human wildtype CFTR; [5]
  IC50 (μM): Inactive

## O=C(O)c1ccc(/C=C2\SC(=O)N(c3cccc(C(F)(F)F)c3)C2=O)cc1 [Compound 48, 4-[[3-[3-(trifluoromethyl)phenyl]-2,4-dioxo-5-thiazolidinylidene]methyl]benzoic acid]
Human wildtype CFTR; short-circuit current assays
  Reduction of CFTR inhibition potency compared with CFTRinh-172: 3.6 fold
[3]
  Increase of water solubility compared with CFTRinh-172: ~ 25 fold

## O=C(O)c1ccc(NC2=C(Cl)C(=O)N(c3cccc(C(F)(F)F)c3)C2=O)cc1 [Compound 50]
Human wildtype CFTR
  CFTR inhibition activity (in words): weak activity

## O=C(O)c1ccc(SC2CC(=O)N(c3cccc(C(F)(F)F)c3)C2=O)cc1 (stereo not drawn) [Compound 51, 4-[[2,5-dioxo-1-[3-(trifluoromethyl)phenyl]-3-pyrrolidinyl]thio]-benzoic acid]
Human wildtype CFTR
  CFTR inhibition activity (in words): moderate activity

## O=C(O)c1ccc(NC(=S)C2SC(=S)N(c3cccc(C(F)(F)F)c3)C2=O)cc1 (stereo not drawn) [Compound 52, 4-Oxo-[(3-trifluoromethyl)phenyl]-2-thioxo-N-[4-(carboxy)phenyl]-5-thiazolidinethio carboxamide]
[3]
  Water solubility (in words): highly water soluble

## O=C(O)c1ccc(NC(=S)C2SC(=S)N(c3cccc(C(F)(F)F)c3)C2=O)cc1O (stereo not drawn) [Compound 53, 4-Oxo-[(3-trifluoromethyl)phenyl]-2-thioxo-N-[(4-carboxy-3-hydroxy)phenyl]-5-thiazolidinethiocarboxamide]
Human wildtype CFTR; [5]
  IC50: 11 µM
[3]
  Water solubility (in words): highly water soluble

## O=C1C(C(=S)Nc2ccc(S(=O)(=O)O)cc2)SC(=S)N1c1cccc(C(F)(F)F)c1 (stereo not drawn) [Compound 54]
Human wildtype CFTR; [5]
  IC50: 25 µM

## O=C(O)c1ccc(Nc2nc(-c3cccc(C(F)(F)F)c3)cs2)cc1 [Compound 59]
Human wildtype CFTR
  CFTR inhibition activity (in words): weakly active

## O=C(O)c1cc(Nc2nc(-c3cccc(C(F)(F)F)c3)cs2)ccc1O [Compound 60]
Human wildtype CFTR
  CFTR inhibition activity (in words): weakly active

## O=C(O)c1ccc(Nc2nnc(-c3cccc(C(F)(F)F)c3)s2)cc1 [Compound 64, 4-[(5-(3-Trifluoromethylphenyl)-1,3,4-thiadiazol-2-yl)amino]-benzoic acid]
Human wildtype CFTR; [5]
  IC50 (μM): Inactive

## O=C(O)c1ccc(-n2cc(-c3cccc(C(F)(F)F)c3)nn2)cc1 [Compound 68, 4-[4-[3-(trifluoromethyl)phenyl]-1H-1,2,3-triazol-1-yl]-benzoic acid]
Human wildtype CFTR; [5]
  IC50 (μM): Inactive

## O=C(O)c1ccc(-n2cc(-c3ccc(C(F)(F)F)cc3)nn2)cc1 [Compound 69]
Human wildtype CFTR; [5]
  IC50 (μM): Inactive
